The results in this text go back to ChEMBL document CHEMBL1141166, “2-[(Carboxymethyl)sulfanyl]-4-oxo-4-arylbutanoic acids selectively suppressed proliferation of neoplastic human HeLa cells. A SAR/QSAR study” (J Med Chem, 2005).

The structures appear in SMILES notation. Bounds are passed on as bounds.

Data set [1] has as its system HeLa. The experiment in a line: Inhibitory concentration inducing 50% decrease in HeLa cell survival. The following applies: Homo sapiens. The data set is classed as functional, cell-based. In short, it runs like this:
(§1)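 HeLa cells seeded at 2000/well and left 20 h, then exposed to five concentrations (final 3.12 to 50 or 100 μM/L, diluted from a 10 mM/L DMSO stock) in triplicate for 72 h. Medium was RPMI 1640 without phenol red with 10% FBS and 25 mM HEPES, pH 7.2. Survival by MTT: 4 h at 37 °C, SDS lysis, A570. Blank was subtracted and values taken as % of untreated control. IC50 is the concentration giving 50% survival loss.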

A short description of data set [2]: Partition coefficient (logP). The data set is classed as physicochemical. Conditions: octanol/water. A digest of the protocol:
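Calculated rather than measured: log P (n-octanol/water) estimated by Crippen's fragmentation method.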

Data set [3] relates to HeLa. Nature of the data set: Observed concentration that required to induce 50% decrease in HeLa cell survival. Type of data set: functional, cell-based. The following applies: Homo sapiens, read-out: Log 1/IC50 (converted). In short, it runs like this: as §1
The subject of data set [4] is PBMC+PHA (Homo sapiens). The experiment in a line: Inhibitory concentration that required to Induced a 50% decrease in PBMC+PHA (healthy human's peripheral blood cells) cells survival.
Data set [5] relates to PBMC+PHA (Homo sapiens). Nature of the data set: Selectivity index that required to induce 50% decrease in PBMC+PHA (healthy human's peripheral blood cells) cells survival.
The test system of data set [6] is PBMC (Homo sapiens). Nature of the data set: Inhibitory concentration that required to induce 50% decrease in PBMC (healthy human's peripheral blood cells) cells survival.
Data set [7] has as its system PBMC (Homo sapiens). Nature of the data set: Selectivity index that required to induce 50% decrease in PBMC (healthy human's peripheral blood cells) cells survival.
Data set [8] concerns PBMC+PHA (Homo sapiens). The experiment in a line: Inhibitory concentration that required to induced a 50% decrease in PBMC+PHA (healthy human's peripheral blood cells) cells survival.
Data set [9] has as its system PBMC+PHA (Homo sapiens). Nature of the data set: Inhibitory concentration that required to induce 50% decrease in PBMC+PHA (healthy human's peripheral blood cells) cells survival.
In data set [10] the test system is PBMC (Homo sapiens). The experiment in a line: Inhibitory concentration that required to Induced a 50% decrease in PBMC (healthy human's peripheral blood cells) cells survival.

One may read the logP as the decadic logarithm of the partition coefficient of the neutral form, usually between octanol and water. A high value points to a more lipophilic compound. As to `CCCCCCCCCCCCc1ccc(C(=O)CC(SCC(=O)O)C(=O)O)cc1` (stereo not drawn), the IC50 in data set [1] and in data set [3] was 1.71 µM each time. In addition, in data set [2], the log partition coefficient (logP) came to 5.79.
In the case of `O=C(O)CSC(CC(=O)c1ccc(Cl)cc1)C(=O)O` (stereo not drawn), the IC50 is 17.2 µM in data set [1] and 17.3 µM in data set [3]. Further, in data set [2], the logP came to 1.27.
Taken in the same sequence, the figures for `O=C(O)CSC(CC(=O)c1ccc(Br)cc1)C(=O)O` (stereo not drawn) were 9.5 µM, 9.51 µM and 1.54.
As to `CC(C)(C)c1ccc(C(C)(C)C)c(C(=O)CC(SCC(=O)O)C(=O)O)c1` (stereo not drawn), the IC50 in data set [4] is 37.1 µM; in data set [1], 4.36 µM; in data set [6], 43.7 µM; in data set [3], 4.36 µM. The Si is 8.5 in [5] and 10 in [7]. In addition, the logP in data set [2] came out at 4.12.
`CC(C)c1ccc(C(=O)CC(SCC(=O)O)C(=O)O)c(C(C)C)c1` (stereo not drawn): the IC50 in [8] was 7.14 µM; in data set [1] it was 1.1 µM; in data set [6] it was 6.79 µM; in data set [3], 1.1 µM. Further, the Si in [5] is reported as 6.49; in data set [7] it was 6.17. Besides, in data set [2], the logP stood at 3.18.
For the compound `CCc1ccc(C(=O)CC(SCC(=O)O)C(=O)O)cc1` (stereo not drawn), the IC50 in data set [1] and in [3] was 4.79 µM throughout. Further, in data set [2], the logP stood at 1.61.
`COc1ccc(C(=O)CC(SCC(=O)O)C(=O)O)c(OC)c1OC` (stereo not drawn): the IC50 in data set [1] and in data set [3] was 29.5 µM throughout. The logP in data set [2] stood at 0.33.
For `CC(C)c1ccc(C(=O)CC(SCC(=O)O)C(=O)O)cc1` (stereo not drawn), the IC50 in data set [1] and in data set [3] was 3.33 µM each time. In data set [2], this compound showed a logP of 1.94.
For the compound `CC(C)(C)c1ccc(C(=O)CC(SCC(=O)O)C(=O)O)cc1` (stereo not drawn), the IC50 in [1] and in data set [3] was 1.39 µM throughout. In data set [2], the logP is 2.41.
`Cc1ccc(C(=O)CC(SCC(=O)O)C(=O)O)cc1` (stereo not drawn): the IC50 in [1] and in data set [3] was 17.3 µM each time. Moreover, in data set [2], the logP was 1.2.
With `Cc1ccc(C(=O)CC(SCC(=O)O)C(=O)O)cc1C` (stereo not drawn), the IC50 in data set [1] and in [3] was 3.81 µM throughout. The same compound came in with a logP in [2] of 1.68.
Consider `CC(C)c1ccc(C(C)C)c(C(=O)CC(SCC(=O)O)C(=O)O)c1` (stereo not drawn), for which the IC50 is 15.7 µM in data set [9], 0.644 µM in data set [1], 13.3 µM in data set [6] and 0.644 µM in data set [3]. The Si in data set [5] is recorded as 24.33; in data set [7], 20.65. Further, the logP in data set [2] was 3.18.
For the compound `CCc1cc(CC)c(C(=O)CC(SCC(=O)O)C(=O)O)c(CC)c1` (stereo not drawn), the IC50 in data set [4] was 19.9 µM; in data set [1], 0.88 µM; in [3], 0.879 µM; in [10] it was 19 µM. For the same compound, the Si in data set [5] is recorded as 22.63; in data set [7] it was 21.56. Moreover, the logP in data set [2] came to 3.42.
Take `O=C(O)CSC(CC(=O)c1ccccc1)C(=O)O` (stereo not drawn): the IC50 in data set [1] and in data set [3] was 15 µM in each case. Also, in [2], the logP is 0.71.
Take `Cc1ccc(C(=O)CC(SCC(=O)O)C(=O)O)c(Cl)c1` (stereo not drawn): the IC50 in data set [1] and in [3] was 4.73 µM in each case. For the same compound, the logP in [2] turned out to be 1.75.
With `O=C(O)CS` [THIOGLYCOLIC ACID], the IC50 in data set [9], in data set [1] and in data set [6] was greater than 200 µM each time.
On to `CC(C)c1cc(C(C)C)c(C(=O)CC(SCC(=O)O)C(=O)O)c(C(C)C)c1` (stereo not drawn), for which the IC50 in [4] was 4.78 µM; in [1], 1.66 µM; in data set [3], 1.66 µM; in data set [10], 3.32 µM. For the same compound, the Si in data set [5] is given as 2.58; in data set [7], 2. Also, in data set [2], the logP amounted to 4.41.
Consider `CCCCc1ccc(C(=O)CC(SCC(=O)O)C(=O)O)cc1` (stereo not drawn), for which the figures for the IC50 in data set [1] and in [3] were 1.92 µM and 1.91 µM, respectively. In addition, the logP in [2] was determined as 2.45.
The corresponding values for `Cc1ccc(C)c(C(=O)CC(SCC(=O)O)C(=O)O)c1` (stereo not drawn) are 2.68 µM, 2.68 µM and 1.68.
The corresponding values for `O=C(O)CSC(CC(=O)c1ccc(F)cc1)C(=O)O` (stereo not drawn) are 20.7 µM, 20.7 µM and 0.87.
Taken in the same sequence, the figures for `Cc1ccc(C(=O)CC(SCC(=O)O)C(=O)O)c(C)c1` (stereo not drawn) were 3.83 µM, 3.83 µM and 1.68.
